Measured values published in ChEMBL document CHEMBL1153386, “Allopregnanolone (3alpha-hydroxy-5alpha-pregnan-20-one) derivatives with a polar chain in position 16alpha: synthesis and activity” (J Med Chem, 2009).

Experiments:
[1] = Displacement of [35S]TBPS from Wistar rat brain GABAA receptor
How it was run: (§1)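 Whole-brain membranes from adult male Wistar rats, resuspended in 20 mM KH2PO4/200 mM KCl, pH 7.4. Incubated 60 min at 37 °C with 2 nM [35S]TBPS, 1 µM GABA and steroid at 1 nM–10 µM. Nonspecific binding defined with 200 µM picrotoxinin. Binding expressed as % of DMSO control samples.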

[2] = organism: Rattus norvegicus; experiment: Displacement of [35S]TBPS from Wistar rat brain GABAA receptor relative to control; how it was run: as §1
[3] = organism: Rattus norvegicus; experiment: Displacement of [35S]TBPS from Wistar rat brain GABAA receptor at 100 nM relative to control; how it was run: as §1

Compound: CC(=O)[C@H]1[C@H](C(COC(N)=O)COC(N)=O)C[C@H]2[C@@H]3CC[C@H]4C[C@H](O)CC[C@]4(C)[C@H]3CC[C@@]21C
- IC50 [1]: 86 nM
- Imax [2]: 26%

Compound: CC(=O)[C@H]1[C@H](CCOC(N)=O)C[C@H]2[C@@H]3CC[C@H]4C[C@H](O)CC[C@]4(C)[C@H]3CC[C@@]21C
- IC50 [1]: 750 nM
- Imax [2]: 61%

Compound: CC(=O)[C@H]1[C@H](CCOC(N)=O)C[C@H]2[C@@H]3CC[C@H]4C[C@H](OC(N)=O)CC[C@]4(C)[C@H]3CC[C@@]21C
- IC50 [1]: 300 nM
- Imax [2]: 59%

Compound: CC(=O)[C@H]1CC[C@H]2[C@@H]3CC[C@H]4C[C@H](O)CC[C@]4(C)[C@H]3CC[C@]12C [BREXANOLONE]
- IC50 [1]: 80 nM
- Imax [2]: 79%

Compound: CC(=O)[C@H]1[C@H](CC(N)=O)C[C@H]2[C@@H]3CC[C@H]4C[C@H](O)CC[C@]4(C)[C@H]3CC[C@@]21C
- inhibition [3]: < 15%

Compound: CC(=O)[C@H]1[C@H](OCC(O)CO)C[C@H]2[C@@H]3CC[C@H]4C[C@H](O)CC[C@]4(C)[C@H]3CC[C@@]21C (stereo partly drawn)
- inhibition [3]: < 15%

Compound: CC(=O)[C@H]1[C@H](C(CO)CO)C[C@H]2[C@@H]3CC[C@H]4C[C@H](O)CC[C@]4(C)[C@H]3CC[C@@]21C
- inhibition [3]: < 15%

Compound: CC(=O)[C@H]1[C@H](CC#N)C[C@H]2[C@@H]3CC[C@H]4C[C@H](O)CC[C@]4(C)[C@H]3CC[C@@]21C
- inhibition [3]: < 15%

Compound: CC(=O)[C@H]1[C@H](CC(=O)O)C[C@H]2[C@@H]3CC[C@H]4C[C@H](O)CC[C@]4(C)[C@H]3CC[C@@]21C
- IC50 [1]: 40 nM
- Imax [2]: 19%

Compound: CC(=O)[C@H]1[C@H](OCCOCCO)C[C@H]2[C@@H]3CC[C@H]4C[C@H](O)CC[C@]4(C)[C@H]3CC[C@@]21C
- inhibition [3]: < 15%

Compound: CC(=O)[C@H]1[C@H](OCCO)C[C@H]2[C@@H]3CC[C@H]4C[C@H](O)CC[C@]4(C)[C@H]3CC[C@@]21C
- inhibition [3]: < 15%

Compound: NC(=O)OCC(COC(N)=O)c1ccccc1 [FELBAMATE]
- IC50 [1]: 95 nM
- Imax [2]: 18%
